Assay results published in article PMC12818350 (Nature Biotechnology, 2025).
Non-standard residues stand in square brackets, D forms with d. No end group written: not given here.

Tests used:
S. aureus SH1000 [1] = experiment: MIC assay; assay type: cell-based, Staphylococcus aureus
S. aureus SH1000 [2] = experiment: Mutant isolation by direct plating; assay type: cell-based, Staphylococcus aureus; conditions: 8× MIC, ~1 × 10^7 cells per ml, LB, 30 °C, overnight
S. aureus ClpX = S. aureus ClpX (Staphylococcus aureus, UniProt Q2FXQ7); experiment: Isothermal titration calorimetry; assay type: binding; conditions: 25 °C, ~30 μM His-ClpX, ~300 μM ligand
S. aureus ClpX, sequence (Q2FXQ7 whole entry): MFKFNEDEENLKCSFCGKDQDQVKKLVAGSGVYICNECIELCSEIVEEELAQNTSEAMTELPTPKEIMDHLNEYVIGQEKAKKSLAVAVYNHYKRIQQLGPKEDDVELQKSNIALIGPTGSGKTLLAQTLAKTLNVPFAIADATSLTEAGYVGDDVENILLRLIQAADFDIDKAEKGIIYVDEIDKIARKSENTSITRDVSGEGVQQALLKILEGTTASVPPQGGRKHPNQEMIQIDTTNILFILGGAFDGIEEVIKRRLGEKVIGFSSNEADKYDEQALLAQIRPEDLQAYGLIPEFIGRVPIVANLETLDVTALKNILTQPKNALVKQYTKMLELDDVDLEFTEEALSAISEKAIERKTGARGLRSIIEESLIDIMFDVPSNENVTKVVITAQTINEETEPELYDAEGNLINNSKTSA

HeLa cells = experiment: Human cell toxicity assay; assay type: cell-based; conditions: MTT, 48 h, 32 and 3.2 µg ml−1, duplicate wells; three biologically independent replicates
How it was run: (§1)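 Cells grown in DMEM with 10% FBS, penicillin–streptomycin, glutamine and nonessential amino acids, and seeded in exponential phase at 5,000 per well, 37 °C, 5% CO2. Compound added from a DMSO stock in phenol red-free DMEM (final DMSO 0.5% or 0.05%). Vehicle sets 100% viability; camptothecin 40 µg ml−1 sets 0%. MTT added for 4 h, solubilized overnight, A570 read, normalized to percentage survival.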

HEK239 cells = experiment: Human cell toxicity assay; assay type: cell-based; conditions: MTT, 48 h, 32 and 3.2 µg ml−1, duplicate wells; three biologically independent replicates
How it was run: as §1

[dT]PFYL (also: lariat or depsi (positions not given here)) [synBNP 27, trigintamicin]
antibiotic activity after shifting the assay conditions to 37 °C (in words) (S. aureus SH1000 [1]; S. aureus, 37 °C instead of 30 °C): abolished | antibiotic activity against S. aureus (in words) (S. aureus SH1000 [1]; resolved trigintamicin isomers after resynthesis, 30 °C): showing antibiotic activity | resistant mutants by direct plating (S. aureus SH1000 [2]): generated resistant mutants | binding to ClpX by ITC (in words) (S. aureus ClpX): bound ClpX | human cell toxicity (in words) (HeLa cells): human cell cytotoxicity | human cell toxicity (in words) (HEK239 cells): human cell cytotoxicity
